Bioassay records from PubChem BioAssay.
KCNK9 inh – inhibitors of human KCNK9 two-pore domain potassium channel; Q9NPC2; HEK293 KCNK9, FluxOR thallium flux fluorescence; stronger effect = lower value; B-score at 10 µM; 310,000 tested, 1.2% active;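 active = ratio B-score over 3 SD below the library mean, with starting fluorescence within 5 SD of its mean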;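 also: negative B-score means less thallium flux so channel inhibition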
KCNK3 block – human KCNK3 channel inhibition, primary screen; O14649; CHO-KCNK3 thallium flux, FluxOR fluorescence; stronger effect = lower value; B-score at 10 µM; 340,000 tested, 0.84% active;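 active = B-score under library mean minus 4 SD, starting fluorescence ratio at most library mean plus 5 SD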;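 also: more negative B-score means stronger inhibition of thallium flux through KCNK3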
Target sequence (O14649 whole entry, looked up): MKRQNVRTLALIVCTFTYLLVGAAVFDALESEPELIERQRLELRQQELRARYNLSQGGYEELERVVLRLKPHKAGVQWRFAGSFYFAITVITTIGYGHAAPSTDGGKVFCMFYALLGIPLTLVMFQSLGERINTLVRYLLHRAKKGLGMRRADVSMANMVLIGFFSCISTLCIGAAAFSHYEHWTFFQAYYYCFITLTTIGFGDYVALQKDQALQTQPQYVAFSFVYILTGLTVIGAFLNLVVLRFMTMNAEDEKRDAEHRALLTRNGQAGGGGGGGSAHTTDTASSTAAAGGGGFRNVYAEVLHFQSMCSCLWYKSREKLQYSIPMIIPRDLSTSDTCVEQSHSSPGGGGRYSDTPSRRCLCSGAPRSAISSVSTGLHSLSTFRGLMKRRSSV
Kir21 block – inhibitors of mouse Kir2.1 inward-rectifier potassium channel | HEK293-Kir2.1, FluxOR thallium flux fluorescence; stronger effect = lower value | B-score at 10 µM | 310,000 tested, 0.85% active | AID 1672;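 active = fluorescence ratio B-score at or below minus 3 SD of library scores, with starting-brightness B-score within 2 SD, cut at about -4.2 in these data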;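 also: channel flux triggered by added potassium and thallium sulfate stimulus; B-score of peak minus minimum fluorescence over baseline after thallium stimulus; more negative B-score means stronger Kir2.1 block with less thallium influx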
hERG protect – hERG (human) protection from proarrhythmic block; Q12809; CHO-hERG, FluxOR thallium flux, dofetilide IC70 present; activation (rescue from dofetilide block), less the hit threshold, % at 10 µM; 310,000 tested, 0.51% active;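 active = activation above the mean of controls blocked by dofetilide plus 5 SD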;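 also: thallium influx through hERG after potassium depolarization seen as dye fluorescence rise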
KCNQ1 pot – potentiators or activators of human KCNQ1 potassium channel | P51787 | CHO-K1 KCNQ1, thallium flux FluxOR fluorescence; stronger effect = higher value | B-score at 10 µM | 310,000 tested, 0.35% active | AID 2648;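 active = fluorescence ratio B-score, a plate-corrected score, at least three library SD, with initial intensity B-score within 5 SD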
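System: Stable KCNQ1 CHO-K1 line | Incubation: 90 min dye loading and 20 min compound exposure, both at room temperature | Measure: Ratio B score | Medium: Assay buffer for compound exposure, DMSO matched across wells | Compound dosing: Single-concentration screen | Probe or stimulus: K+/Tl+ depolarizing stimulus | Measured by: Kinetic FluxOR fluorescence, 10 s baseline plus 110 s post-stimulus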
KCNQ1 block – inhibitors of human KCNQ1 potassium channel. 310,000 tested, 1.3% active. B-score at 10 µM. CHO-K1 KCNQ1, FluxOR thallium flux fluorescence; stronger effect = higher value. P51787. AID 2642;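 active = compounds whose thallium flux B-score, printed positive for inhibition, exceeds three library SD while starting fluorescence stays within three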;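 also: channel opened by potassium depolarization with thallium stimulus after 20 min compound exposure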
KCNK9 block conf – confirmation of human KCNK9 potassium channel inhibitors. shares compounds with KCNK9 inh. HEK293 KCNK9 cells, FluxOR thallium flux fluorescence. inhibition, % at 10 µM. 4,900 tested, 43% active. AID 492992;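 active = thallium signal inhibited by more than 5 SD of the compound-free buffer control wells, on both duplicate plates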
Kir21 sel – tests whether KCNK9 modulators also affect mouse Kir2.1; 4,900 tested, 4% active; inhibition, % at 10 µM; AID 492993; shares compounds with KCNK9 inh; Kir2.1 cells, FluxOR thallium flux fluorescence;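 active = thallium signal drop more than 5 SD beyond the mean of the no-compound control wells, seen in both duplicate plates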;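 also: signal is fluorescence rise after thallium addition divided by baseline fluorescence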
KCNK9 uninduced – second check of KCNK9 modulator effects in non-induced HEK293 cells. 4,900 tested, 40% active. FluxOR thallium flux. inhibition, % at 10 µM. shares compounds with KCNK9 inh;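 active = thallium signal drop beyond 5 SD of the untreated control mean, on both duplicate plates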
Hits are given with their value; - = inactive; . = not tested or not shown. Compounds with a hit are over-represented: about 3.7% of the library has one in this group of screens.

SMILES | KCNK9 inh | KCNK3 block | Kir21 block | hERG protect | KCNQ1 pot | KCNQ1 block | KCNK9 block conf | Kir21 sel | KCNK9 uninduced
CC1CCN(C(=O)CN2C(=O)C(=O)N(C(C)C)C2=O)c2ccccc2S1 (stereo not drawn) | . | - | . | . | . | . | . | . | .
CC(=O)c1ccc(OCCCCCCCOc2ccc(C(C)=O)cc2)cc1 | -8.8 | - | - | - | - | - | - | - | -
Cc1ccc(CSCCNC(=O)CN(c2cc(C)ccc2C)S(C)(=O)=O)cc1 | - | - | - | - | - | - | - | - | -
COc1ccc(C(OCC(O)CN(C)C2CCCCC2)c2ccc(OC)cc2)cc1 (stereo not drawn) | - | - | - | - | - | - | . | . | .
CCOC(=O)C1CCN(Cc2cc(Cl)c3ccccc3c2O)CC1 | - | - | - | - | - | - | - | - | -
C[C@@H]1COC(=O)[C@@H](CC(=O)OC(C)(C)C)C/C=C\C[C@@H](CC(=O)NCCO)C(=O)N1 | . | - | . | . | . | . | . | . | .
COc1ccc(NC(=O)c2ccc3c(SCC(=O)O)c4c(nc3c2)CCCC4)c(OC)c1 | - | - | - | - | - | - | . | . | .
CCC(C)(C)c1ccc(OCCCC[n+]2cccc(C)c2)c(C(C)(C)CC)c1 | -9.37 | - | -6.38 | - | - | 10 | 38.5% | 66.5% | 27.5%
COc1ccc(-c2cn(-c3ccc(C)cc3)c(=O)n2CC(=O)Nc2ccc(OC)cc2OC)cc1 | - | - | - | - | - | - | - | - | -
Cc1cc(C(=O)N2CCCC(C(=O)c3ccc4ccccc4c3)C2)n(C)n1 (stereo not drawn) | - | - | - | - | - | - | - | - | -
Cc1cc(C)c(OCC(=O)NCC2COc3ccccc3O2)c(C)c1 (stereo not drawn) | . | - | . | . | . | . | . | . | .
CC(=O)N1N=C(c2ccc(C)cc2)OC1c1ccc(C(C)C)cc1 (stereo not drawn) | - | - | - | - | - | - | - | - | 30%
Cc1cc2ccccc2n1CCNC(=O)c1ccccc1 | -9.62 | - | - | - | - | - | 36.5% | - | 25.0%
Cc1ccccc1CSCCNC(=O)CCSc1ccccc1 | - | - | - | - | - | - | - | - | -
COc1ccc(C(=O)/C=C/NCc2ccc(C)cc2)cc1 | - | - | - | - | - | - | - | - | -
O=C(Nc1cc(Sc2nc3ccccc3s2)cc([N+](=O)[O-])c1)c1ccccc1F | -9 | - | - | - | - | - | 32% | - | 30%
O=C(Nc1cn(-c2ccccc2)nc1-c1ccc(Cl)cc1)c1ccccc1 | -9.2 | - | - | - | - | - | 50% | - | 42%
Cc1cccc(OC2(c3ccccc3)OC(=O)c3ccccc32)c1C (stereo not drawn) | -13 | - | - | - | - | - | 52% | - | 42%
CCc1nnc(NC(=O)C2Cc3ccccc3CN2S(=O)(=O)c2c(C)c(C)cc(C)c2C)s1 (stereo not drawn) | -13 | - | - | - | - | - | - | - | 32%
COc1ccc(NC(=O)c2cc3sccc3n2Cc2ccc(F)cc2)cc1OC | -12 | - | - | - | - | - | 57% | - | 30%
Cc1cc(OCc2cc(C(=O)N(C)CCOc3ccccc3)no2)cc(C)c1Cl | - | - | - | - | - | - | - | - | -
COC(=O)c1cc(NC(=O)CN(c2ccccc2OC)S(=O)(=O)c2ccccc2)ccc1Cl | -15 | - | - | - | - | - | 64% | - | -
CC(OC(=O)c1ccccc1NS(=O)(=O)c1cccc(C(F)(F)F)c1)C(=O)N(C)Cc1ccccc1 (stereo not drawn) | -13 | - | - | - | - | - | 64% | - | 31%
Cc1ccccc1C(=NC(=O)c1ccccc1)c1ccccc1 | -9.99 | - | - | - | - | - | 47.0% | - | 45.5%
CC(C)(C)c1ccc(Cn2c(=N)n(CC(O)c3ccco3)c3ccccc32)cc1 (stereo not drawn) | -11 | -12 | -6.2 | - | - | 9 | 40% | 43% | 26%
SMILES | KCNK9 inh | KCNK3 block | Kir21 block | hERG protect | KCNQ1 pot | KCNQ1 block | KCNK9 block conf | Kir21 sel | KCNK9 uninduced
COc1ccc(-c2oc(=O)c3cc(OC)c(OC)cc3c2C#C[C@]2(O)CC[C@H]3[C@@H]4CCc5cc(OC)ccc5[C@H]4CC[C@@]32C)cc1 | . | - | . | . | . | . | . | . | .
Cc1nn(CCCC(=O)NCc2ccc(F)cc2)c(=O)c2nccn12 | - | - | - | - | - | - | . | . | .
CCc1ccccc1NC(=O)NNC(=O)CCc1ccc(OC)cc1 | - | - | - | - | - | - | . | . | .
Cc1ccc(C)c(N(CC(=O)NC2CCCC2)C(=O)c2csnn2)c1 | - | - | - | - | - | - | . | . | .
Clc1cccc(N2CCN(Cc3nc(-c4ccccc4)no3)CC2)c1 | - | - | - | - | - | - | - | - | -
CC(C)(C)n1nc2c(c1NC(=O)COc1ccc(Cl)cc1)CSC2 | -11 | - | - | - | - | - | 45% | - | 50%
CCc1nnc(NC(=O)CSC(=S)N2CCOCC2)s1 | - | - | - | - | - | - | . | . | .
Cc1ccc(S(=O)(=O)NCC(=O)OCC(=O)N(CCC#N)c2ccccc2)cc1 | . | - | . | . | . | . | . | . | .
CCOc1ccc(C(=O)Nc2cc(NC(=O)c3ccc(OCC)c(Cl)c3)cc(C(=O)O)c2)cc1Cl | - | - | - | - | - | - | - | - | -
Clc1ccc(COn2c(-c3ccc(Cl)cc3)nc3ccccc32)cc1 | -16 | -11 | - | - | - | - | 80% | - | 36%
COc1c(CC=C(C)C)cc(C2CC(=O)c3c(O)cc(O)cc3O2)c(CC=C(C)C)c1O (stereo not drawn) | -11 | . | - | - | - | - | 67% | - | 50%
CCCn1c(C2CCCN2c2nc(C)cs2)nc2cc(Cl)c(Cl)cc21 (stereo not drawn) | -9.5 | - | - | - | - | - | - | - | 34%
O=C(O)c1ccc(Nc2nc3ccccc3nc2NS(=O)(=O)c2ccc(F)cc2)cc1 | - | - | - | - | - | - | . | . | .
O=C(COc1ccccc1[N+](=O)[O-])Nc1ccc2oc(=O)ccc2c1 | -9.6 | - | - | - | - | - | - | - | -
CC(C)CCn1c(=O)c2ccccc2n2c(CCl)nnc12 | - | - | - | - | - | - | . | . | .
Cc1cc2ccc3ccccc3c2cc1CN(C)C | - | - | -13 | - | - | - | - | 66% | -
Cc1cc(C)c2nc(NNC(=O)c3ccc(S(=O)(=O)N4CCCCC4)cc3)sc2c1 | - | - | - | - | - | - | - | - | -
O=C(COc1cc(O)c2c(=O)cc(-c3ccccc3)oc2c1)c1ccccc1 | -8.7 | - | - | - | - | - | 44% | - | 30%
CN(C)c1ccc(/C=C2\CCC/C(=C\c3ccccc3)C2=O)cc1 | - | - | - | - | - | - | . | . | .
CCCNC(=O)c1onc(CSc2cccc(OC)c2)c1C(=O)NCCC | - | - | - | - | - | - | . | . | .
